Data from ChEMBL document CHEMBL1138087, “Synthesis and evaluation of N-aryl pyrrolidinones as novel anti-HIV-1 agents. Part 1” (Bioorg Med Chem Lett, 2006).

Key:
[1] = tested on: HEK293; assay: Cytotoxicity against HEK293T cells; type: functional; settings: Homo sapiens
In short: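 293T cells seeded at 700 cells/well and cultured 24 h at 37 °C under 5% CO₂. Serially diluted compound in DMSO added to uninfected cells, then a further 48 h at 37 °C. Viability read by fluorescence after Alamar Blue (diluted 1:1 in DMEM) and 4 h at room temperature.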

[2] = tested on: Human immunodeficiency virus 1; assay: Antiviral activity against wild type HIV1 virus; type: functional, organism-based
In short: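 HEK 293T cells grown in DMEM with 10% FBS and Pen/Strep/Glutamine. Seeded at 700 cells/well, cultured 24 h at 37 °C under 5% CO₂. Serially diluted compound in DMSO added, then 1 h at 37 °C. HIV reporter virus added at MOI about 1.0, cells cultured a further 48 h at 37 °C. Luciferase read-out with Bright-Glo reagent.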

[3] = tested on: Human immunodeficiency virus 1; assay: Selectivity for wild type HIV1 virus over HIV1 Y181C mutant; type: functional
[4] = tested on: Human immunodeficiency virus 1; assay: Selectivity for wild type HIV1 virus over HIV1 K103N mutant; type: functional
[5] = tested on: Human immunodeficiency virus 1; assay: Antiviral activity against HIV1 L100I mutant; type: functional, organism-based
In short: (§1)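 HEK 293T cells grown in DMEM with 10% FBS and Pen/Strep/Glutamine. Cells seeded at 700 cells/well and cultured 24 h at 37 °C under 5% CO₂. Compounds serially diluted in DMSO were added and incubated 1 h at 37 °C. Cells were then infected with HIV reporter virus at MOI ~1.0 and cultured a further 48 h at 37 °C. Read-out was luciferase activity (Bright-Glo).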

[6] = tested on: Human immunodeficiency virus 1; assay: Antiviral activity against HIV1 K103N/L100I mutant; type: functional, organism-based; in short: as §1
[7] = tested on: Human immunodeficiency virus 1; assay: Antiviral activity against HIV1 Y181C mutant; type: functional, organism-based; in short: as §1
[8] = tested on: Human immunodeficiency virus 1; assay: Selectivity for wild type HIV1 virus over HIV1 K103N/L100I mutant; type: functional
[9] = tested on: Human immunodeficiency virus 1; assay: Selectivity for wild type HIV1 virus over HIV1 L100I mutant; type: functional
[10] = tested on: Human immunodeficiency virus 1; assay: Antiviral activity against HIV1 K103N mutant; type: functional, organism-based; in short: as §1

Row | EC50 [2] | SMILES | CC50 [1] | other results
1 | 2370 nM | COc1ccc([C@H]2CC(=O)N(c3cccnc3)C2)cc1OC1CCCC1 | > 10000 nM | –
2 | 1780 nM | COc1ccc([C@H]2CC(=O)N(c3cccc(O)c3)C2)cc1OC1CCCC1 | > 10000 nM | –
3 | 7900 nM | COc1ccc([C@H]2CC(=O)N(c3cccc(NCCCc4ccccc4)c3)C2)cc1OC1CCCC1 | > 10000 nM | –
4 | 1960 nM | COc1ccc([C@H]2CC(=O)N(c3cccc(NCc4ccoc4)c3)C2)cc1OC1CCCC1 | > 10000 nM | –
5 | 502 nM | COc1cccc(C(=O)C(=O)Nc2cccc(N3C[C@@H](c4ccc(OC)c(OC5CCCC5)c4)CC3=O)c2)c1 | > 10000 nM | –
6 | 104 nM | COc1ccc(OC)c(S(=O)(=O)Nc2cccc(N3C[C@@H](c4ccc(OC)c(OC5CCCC5)c4)CC3=O)c2)c1 | 7590 nM | –
7 | 520 nM | COc1ccc([C@H]2CC(=O)N(c3cccc(C#N)c3)C2)cc1OC1CCCC1 | > 10000 nM | –
8 | > 10000 nM | COc1ccc([C@H]2CC(=O)N(c3ccccc3C)C2)cc1OC1CCCC1 | > 10000 nM | –
9 | 124 nM | COc1ccc([C@H]2CC(=O)N(c3cccc(NC(=O)C(=O)c4cccc(N(C)C)c4)c3)C2)cc1OC1CCCC1 | > 10000 nM | –
10 | 3260 nM | COc1ccc([C@H]2CC(=O)N(c3ccc(C)cc3)C2)cc1OC1CCCC1 | > 10000 nM | –
11 | 196 nM | COc1ccc([C@H]2CC(=O)N(c3ccc(C)c(N)c3)C2)cc1OC1CCCC1 | > 10000 nM | –
12 | > 10000 nM | COc1ccc([C@H]2CC(=O)N(c3cccc(S(C)(=O)=O)c3)C2)cc1OC1CCCC1 | > 10000 nM | –
13 | 3620 nM | COc1ccc([C@H]2CC(=O)N(c3ccc(C(F)(F)F)cc3)C2)cc1OC1CCCC1 | > 10000 nM | –
14 | 1020 nM | COc1ccc([C@H]2CC(=O)N(c3cccc(NCC4CCOC4)c3)C2)cc1OC1CCCC1 (stereo partly specified) | > 10000 nM | –
15 | 6960 nM | CCCCNc1cccc(N2C[C@@H](c3ccc(OC)c(OC4CCCC4)c3)CC2=O)c1 | > 10000 nM | –
16 | 40 nM | COc1ccc([C@H]2CC(=O)N(c3ccc([S+](C)[O-])cc3)C2)cc1OC1CCCC1 (stereo partly specified) | 7510 nM | –
17 | > 10000 nM | COc1ccc([C@H]2CC(=O)N(c3cc(N)cc(N)c3)C2)cc1OC1CCCC1 | > 10000 nM | –
18 | 4710 nM | COc1ccc([C@H]2CC(=O)N(c3cccc(N(C)C)c3)C2)cc1OC1CCCC1 | > 10000 nM | –
19 | > 10000 nM | COc1ccc([C@H]2CC(=O)N(C(=O)c3ccccc3)C2)cc1OC1CCCC1 | > 10000 nM | –
20 | 1860 nM | COc1ccc([C@H]2CC(=O)N(c3ccc(N)cc3)C2)cc1OC1CCCC1 | > 10000 nM | –
21 | > 10000 nM | COc1ccc([C@H]2CC(=O)N(c3cccc(N)c3C)C2)cc1OC1CCCC1 | > 10000 nM | –
22 | 2950 nM | COc1ccc([C@H]2CC(=O)N(c3cccc(C(F)(F)F)c3)C2)cc1OC1CCCC1 | > 10000 nM | –
23 | 180 nM | COc1ccc([C@H]2CC(=O)N(c3ccc(S(C)(=O)=O)cc3)C2)cc1OC1CCCC1 | > 10000 nM | –

Row | EC50 [2] | SMILES | CC50 [1] | other results
24 | > 10000 nM | COc1ccc([C@H]2CC(=O)N(Cc3cccc(C#N)c3)C2)cc1OC1CCCC1 | > 10000 nM | –
25 | > 10000 nM | COc1ccc([C@H]2CC(=O)N(C(C)=O)C2)cc1OC1CCCC1 | > 10000 nM | –
26 | 419 nM | COc1ccc([C@H]2CC(=O)N(c3cccc(C)c3)C2)cc1OC1CCCC1 | > 10000 nM | –
27 | 502 nM | COc1ccc([C@H]2CC(=O)N(c3cccc(NC(=O)C(=O)c4cccs4)c3)C2)cc1OC1CCCC1 | > 10000 nM | –
28 | 800 nM | COc1ccc([C@H]2CC(=O)N(c3cccc(NS(=O)(=O)c4cccc(OC(F)(F)F)c4)c3)C2)cc1OC1CCCC1 | > 10000 nM | –
29 | > 10000 nM | COc1ccc([C@H]2CC(=O)N(Cc3cccc(N)c3)C2)cc1OC1CCCC1 | > 10000 nM | –
30 | 2280 nM | COc1ccc([C@H]2CC(=O)N(c3ccccc3)C2)cc1OC1CCCC1 | > 10000 nM | –
31 | 110 nM | COc1ccc([C@H]2CC(=O)N(c3ccncc3)C2)cc1OC1CCCC1 | > 10000 nM | –
32 | > 10000 nM | COc1ccc([C@H]2CC(=O)N(c3ccccc3N)C2)cc1OC1CCCC1 | > 10000 nM | –
33 | 5790 nM | COc1ccc([C@H]2CC(=O)N(c3cccc(NC(=O)C(C)=O)c3)C2)cc1OC1CCCC1 | > 10000 nM | –
34 | 660 nM | COc1ccc([C@H]2CC(=O)N(c3ccc(C#N)cc3)C2)cc1OC1CCCC1 | > 10000 nM | –
35 | > 10000 nM | COc1ccc([C@H]2CC(=O)N(c3ccccc3C#N)C2)cc1OC1CCCC1 | > 10000 nM | –
36 | > 10000 nM | COc1ccc([C@H]2CC(=O)N(c3ccccc3C(F)(F)F)C2)cc1OC1CCCC1 | > 10000 nM | –
37 | 80 nM | COc1ccc([C@H]2CC(=O)N(c3cc(N)cc(F)c3)C2)cc1OC1CCCC1 | > 10000 nM | –
38 | > 10000 nM | COc1ccc([C@H]2CC(=O)N(Cc3cccc([N+](=O)[O-])c3)C2)cc1OC1CCCC1 | > 10000 nM | –
39 | 2630 nM | COc1ccc([C@H]2CC(=O)N(c3ccccn3)C2)cc1OC1CCCC1 | > 10000 nM | –
40 | 102 nM | COc1ccc([C@H]2CC(=O)N(c3cccc(NS(=O)(=O)c4ccc(F)cc4)c3)C2)cc1OC1CCCC1 | > 10000 nM | –
41 | > 10000 nM | COc1ccc([C@H]2CC(=O)N(c3cccc([S+](C)[O-])c3)C2)cc1OC1CCCC1 (stereo partly specified) | > 10000 nM | –
42 | 256 nM | COc1ccc(S(=O)(=O)Nc2cccc(N3C[C@@H](c4ccc(OC)c(OC5CCCC5)c4)CC3=O)c2)cc1 | > 10000 nM | –
43 | 53 nM | COc1ccc([C@H]2CC(=O)N(c3cccc(NS(=O)(=O)c4c(Br)nn(C)c4Cl)c3)C2)cc1OC1CCCC1 | > 10000 nM | –
44 | > 10000 nM | COc1ccc([C@@H]2CNC(=O)C2)cc1OC1CCCC1 [(-)-ROLIPRAM] | > 10000 nM | –
45 | – | O=C1Nc2ccc(Cl)cc2[C@@](C#CC2CC2)(C(F)(F)F)O1 [EFAVIRENZ] | – | EC50 [5]: 10 nM; EC50 [6]: 2530 nM; EC50 [7]: 1 nM; EC50 [10]: 32 nM

Row | SMILES | EC50 [2] | CC50 [1] | other results
46 | COc1ccc([C@H]2CC(=O)N(c3cccc(NS(=O)(=O)c4cccc(C)c4)c3)C2)cc1OC1CCCC1 | 46 nM | > 10000 nM | Selectivity ratio [3]: 6.2; Selectivity ratio [4]: 3.4; EC50 [5]: 14 nM; EC50 [6]: 19 nM; EC50 [7]: 284 nM; Selectivity ratio [8]: 0.41; Selectivity ratio [9]: 0.3; EC50 [10]: 158 nM
47 | COc1ccc([C@H]2CC(=O)N(c3cccc(NS(=O)(=O)c4cc(Br)c(Cl)s4)c3)C2)cc1OC1CCCC1 | 46 nM | > 10000 nM | Selectivity ratio [3]: 16; Selectivity ratio [4]: 12; EC50 [5]: 39 nM; EC50 [6]: 95 nM; EC50 [7]: 753 nM; Selectivity ratio [8]: 2; Selectivity ratio [9]: 0.84; EC50 [10]: 542 nM
48 | COc1ccc([C@H]2CC(=O)N(c3cccc(NS(=O)(=O)c4cc(C)ccc4OC)c3)C2)cc1OC1CCCC1 | 33 nM | > 10000 nM | Selectivity ratio [3]: 15; Selectivity ratio [4]: 5.2; EC50 [5]: 23 nM; EC50 [7]: 507 nM; Selectivity ratio [8]: 1; Selectivity ratio [9]: 0.7; EC50 [10]: 172 nM
